Results taken from ChEMBL document CHEMBL1148968 (J Nat Prod, 2004).
The source made the active and inactive calls. No cut-off for these calls is given here.

Tests used:
[1] = Inhibition of electron transport pathway in C57B1/6 mouse liver mitochondria; type: functional
T47D [2] = experiment: Blockade of HIF1alpha protein expression in hypoxia-induced human T47D cells at 1 uM under 30 mins in normoxic condition followed by 4 hrs in hypoxic condition; type: functional, cell-based
Method in brief: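 T47D nuclear HIF-1α (and HIF-1β) measured by Western blot of nuclear extracts. Exponentially grown cells were pretreated 30 min under normoxia (95% air), then held 4 h at 1% O2.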

[3] = molecular target: T1, Hypoxia inducible factors; HIF-1-alpha, HIF-2-alpha (Homo sapiens, UniProt Q16665+Q99814); experiment: Inhibition of hypoxia-induced HIF1 activation in human T47D cells carrying […] reporter gene measured by luciferase activity; type: cell-based
Method in brief: (§1)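 T47D cells were transiently transfected with the pTK-HRE3-luc reporter (erythropoietin HRE). They were pretreated with compound for 30 min, then held 16 h at 1% O2/5% CO2/94% N2. Luciferase activity was reported as % inhibition versus the induced control. One representative experiment, run in quadruplicate, mean ± SE.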

T47D [4] = experiment: Inhibition of hypoxia-induced secreted VEGF protein level in human T47D cells at 1 uM by ELISA; type: functional
Method in brief: (§2)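 T47D cells seeded at 3.56×10^5/well in DMEM/F12 with 10% FBS and grown 24 h. Half the medium was replaced with serum-free medium containing compound. After a 30 min pretreatment, cells were held 16 h at 1% O2. VEGF in conditioned medium was measured by human VEGF ELISA and normalized to viable cell count (hemocytometer). Triplicate, mean ± SE, ANOVA/Fisher's PLSD.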

SK-BR-3 = experiment: Inhibition of human SK-BR-3 cell proliferation/viability at 100 uM after 48 hrs by MTT assay; type: functional; settings: SK-BR-3, 48 h
Method in brief: (§3)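 Cells grown in DMEM/F12 with 10% FBS and antibiotics, seeded at 3×10^4/well, incubated 24 h at 37 °C. Compound diluted in serum-free medium, tested at 10^-9 to 10^-4 M for 48 h under normoxia. MTT added to 0.25 mg/mL final for 4 h at 37 °C, then lysed in 0.04 N HCl/isopropanol, A570 read.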

[5] = molecular target: T1, Hypoxia inducible factors; HIF-1-alpha, HIF-2-alpha; experiment: Inhibition of hypoxia-induced HIF1 activation in human T47D cells carrying […] reporter gene measured by luciferase activity at 1.78 uM; type: cell-based; method in brief: as §1
Mus musculus = species on record: Mus musculus; experiment: Inhibition of C57B1/6 mouse liver mitochondrial activity in presence of succinate; type: functional
[6] = Inhibition of african green monkey Vero cell proliferation/viability up to 100 uM after 48 hrs by MTT assay; type: cell-based; settings: chlorocebus sabaeus, Vero cells; method in brief: as §3
T47D [7] = experiment: Inhibition of human T47D cell proliferation/viability up to 100 uM after 48 hrs by MTT assay; type: functional; method in brief: as §3
MCF7 = experiment: Inhibition of human MCF7 cell proliferation/viability up to 100 uM after 48 hrs by MTT assay; type: functional; method in brief: as §3
T47D [8] = experiment: Reduction of human T47D cell colony formation under hypoxic condition at 1 uM by clonogenic survival assay; type: functional
Method in brief: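 T47D cells seeded at 400 cells per 100 mm dish and allowed to adhere 4 h. Half the medium was replaced with serum-free medium containing compound. After a 30 min pretreatment, cells were held 24 h at 1% O2 (normoxic comparison run in parallel). Medium was then refreshed and cells grown 2–3 weeks under normoxia. Colonies were methanol-fixed and stained with crystal violet, and those over 50 cells counted.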

MDA-MB-231 = experiment: Inhibition of human MDA-MB-231 cell proliferation/viability up to 100 uM after 48 hrs by MTT assay; type: functional; method in brief: as §3
T47D [9] = experiment: Inhibition of hypoxia-induced secreted VEGF protein level in human T47D cells at 3 uM by ELISA; type: functional; method in brief: as §2

With `CC1=C[C@@H](O)C(C(C)CC[C@@H]2[C@@H](C)[C@]3(C)CC[C@@]2(C)O3)CC1` (some centres undefined) [LAURENDITERPENOL] the IC50 [1] was 800 nM, the Activity (T47D [2]) was “Active” and the EC50 [3] was 0.4 µM. For the same compound, the IC50 [3] was 0.4 µM, the inhibition at 1 µM (T47D [4]) was 55% and the inhibition at 100 µM (SK-BR-3) was 63%. The inhibition [5] was 88%, the Activity (Mus musculus) was “inactive” and the inhibition at 48 h [6] was < 50%. For the same compound, the “inhibition (INH)” value (T47D [7]) was <50%, the “inhibition (INH)” value (MCF7) was <50% and the inhibition at 1 µM (T47D [8]) was 50%. For the same compound, the “inhibition (INH)” value (MDA-MB-231) was <50% and the inhibition at 3 µM (T47D [9]) was 80%.
